The record followed here is ChEMBL document CHEMBL3763066, “Potent μ-Opioid Receptor Agonists from Cyclic Peptides Tyr-c[D-Lys-Xxx-Tyr-Gly]: Synthesis, Biological, and Structural Evaluation” (J Med Chem, 2016).

For assay [1], the target named is Mu-type opioid receptor (Rattus norvegicus, UniProt P33535). Description: Displacement of [3H]DAMGO from rat cortical MOR by liquid scintillation counting method. Background: Loss of bound radioactivity is the signal in a displacement assay; it reports binding, not function.
Chain of Mu-type opioid receptor (Rattus norvegicus, UniProt P33535) (P33535 whole entry): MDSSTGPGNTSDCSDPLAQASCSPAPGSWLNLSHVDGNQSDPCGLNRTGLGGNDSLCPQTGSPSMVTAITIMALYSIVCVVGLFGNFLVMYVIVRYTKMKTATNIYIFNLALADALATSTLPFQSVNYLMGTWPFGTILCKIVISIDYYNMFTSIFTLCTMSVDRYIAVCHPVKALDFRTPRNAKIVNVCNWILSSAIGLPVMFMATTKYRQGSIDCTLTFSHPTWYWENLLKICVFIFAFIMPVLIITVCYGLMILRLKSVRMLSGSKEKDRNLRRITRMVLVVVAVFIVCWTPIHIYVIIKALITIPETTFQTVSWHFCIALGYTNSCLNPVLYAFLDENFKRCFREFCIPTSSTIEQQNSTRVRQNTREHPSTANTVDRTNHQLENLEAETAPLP
Assay [2] concerns the target Kappa-type opioid receptor (Cavia porcellus, UniProt P41144). The assay is described as follows: Displacement of [3H]U69,593 from guinea pig KOR after 2 hrs by liquid scintillation counting method.
Assay [3] deals with Delta-type opioid receptor (Rattus norvegicus, UniProt P33533). The assay is described as follows: Displacement of [3H]DPDPE from rat cortical DOR after […] by liquid scintillation counting method.
Chain of Delta-type opioid receptor (P33533 whole entry): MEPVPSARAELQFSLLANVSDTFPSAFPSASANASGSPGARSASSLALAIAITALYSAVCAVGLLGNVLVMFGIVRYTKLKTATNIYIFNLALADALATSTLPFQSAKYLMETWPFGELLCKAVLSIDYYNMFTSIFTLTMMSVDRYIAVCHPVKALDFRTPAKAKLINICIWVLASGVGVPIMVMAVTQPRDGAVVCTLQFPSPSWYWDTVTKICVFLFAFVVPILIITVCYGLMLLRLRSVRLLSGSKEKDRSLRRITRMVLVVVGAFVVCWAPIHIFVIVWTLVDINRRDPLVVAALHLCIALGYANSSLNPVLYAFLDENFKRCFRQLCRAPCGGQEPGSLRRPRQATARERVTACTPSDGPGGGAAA
Assay [4] can be described thus: Selectivity ratio of Ki for guinea pig KOR to Ki for rat cortical MOR. Summed up:
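KOR: guinea pig cortex and cerebellum membranes in 50 mM Tris pH 7.4, 10 mM MgCl2, 200 μM PMSF, with 2 nM [3H]U69,593, 2 h at 25 °C; U50,488 defined nonspecific binding. […] Both used GF/B filtration and scintillation counting. The ratio is Ki(KOR)/Ki(MOR).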

The species entered for another assay is Rattus norvegicus. Description: Selectivity ratio of Ki for rat cortical DOR to Ki for rat cortical MOR.
Assay [5] addresses T1, Mu-type opioid receptor (Homo sapiens, UniProt P35372). Type of assay: cell-based, CHO.
For assay [6], the target named is T1, Mu-type opioid receptor. Description: Potency index, ratio of morphine EC50 to compound EC50 for human MOR. Summed up: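 CHO cells expressing human MOR were seeded 1 day before the assay. Cells were loaded with membrane-potential blue dye in HBSS/20 mM HEPES pH 7.4 for 45 min at 37 °C, then compound was added. Fluorescence (ex 530, em 550–565 nm) was read every 3 s for 60 s, taking maximum minus minimum response. The index is morphine EC50 divided by compound EC50.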

Each structure is given as a SMILES string. pIC50, pKi: −log10 of the molar value. Where a SMILES comes first, the peptide text is derived from it. Bridges are numbered along the chain shown (N, C = ends). [ ]: non-standard residue; d: D form. 2Abz = Nc1ccccc1C(=O)O; Dap = NC[C@H](N)C(=O)O

T1 sequence (P35372 whole entry): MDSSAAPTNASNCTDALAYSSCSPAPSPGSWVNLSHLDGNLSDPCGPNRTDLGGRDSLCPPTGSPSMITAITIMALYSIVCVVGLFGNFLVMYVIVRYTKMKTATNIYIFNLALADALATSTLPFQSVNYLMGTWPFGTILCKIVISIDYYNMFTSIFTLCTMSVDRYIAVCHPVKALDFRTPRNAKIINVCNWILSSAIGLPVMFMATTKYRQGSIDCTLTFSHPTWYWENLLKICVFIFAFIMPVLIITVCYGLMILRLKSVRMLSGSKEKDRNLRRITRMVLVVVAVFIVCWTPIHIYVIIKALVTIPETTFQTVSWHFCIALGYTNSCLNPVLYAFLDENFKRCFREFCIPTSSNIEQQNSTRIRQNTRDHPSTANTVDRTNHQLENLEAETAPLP
Chain of Kappa-type opioid receptor (P41144 whole entry): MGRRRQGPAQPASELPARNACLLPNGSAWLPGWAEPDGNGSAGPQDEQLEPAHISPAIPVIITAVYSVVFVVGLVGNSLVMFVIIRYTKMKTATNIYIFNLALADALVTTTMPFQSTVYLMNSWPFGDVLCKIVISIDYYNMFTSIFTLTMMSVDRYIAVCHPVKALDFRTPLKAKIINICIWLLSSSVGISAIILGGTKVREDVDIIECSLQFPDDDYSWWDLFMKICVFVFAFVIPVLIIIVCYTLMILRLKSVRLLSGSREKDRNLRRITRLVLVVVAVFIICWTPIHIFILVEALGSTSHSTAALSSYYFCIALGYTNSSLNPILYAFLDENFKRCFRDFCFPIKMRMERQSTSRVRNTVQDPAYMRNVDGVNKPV

As for `N[C@@H](Cc1ccc(O)cc1)C(=O)N[C@@H]1CCCCNC(=O)CNC(=O)[C@H](Cc2ccc(O)cc2)NC(=O)[C@H](Cc2c[nH]c3ccccc23)NC1=O`, the pKi (in general, the negative decadic logarithm of the Ki, by convention in mol/L) is 8.70 at Mu-type opioid receptor [1], 5.09 in assay [2] and 7.00 in assay [3]. The Ratio Ki in assay [4] turned out to be 2940; in the assay filed under Rattus norvegicus, 50. In addition, at Mu-type opioid receptor [5], the pIC50 (commonly the IC50 on a negative log10 scale, so that one unit is a factor of ten) is 7.62.
In assay [2], `Nc1ccccc1C(=O)NC[C@@H]1NC(=O)[C@H](NC(=O)[C@@H](N)Cc2ccc(O)cc2)CCCCNC(=O)CNC(=O)[C@H](Cc2ccc(O)cc2)NC1=O` (H-Y[dK][Dap](2Abz)YG; lactam 2-C) had a pKi of 5.49. The values for the Ratio Ki (in assay [4]; in the assay filed under Rattus norvegicus) were 231 and 62, respectively.
On to `N[C@@H](Cc1ccc(O)cc1)C(=O)N[C@@H]1CCCCNC(=O)CNC(=O)[C@H](Cc2ccc(O)cc2)NC(=O)[C@H](Cc2cccnc2)NC1=O`, for which the pKi at Mu-type opioid receptor [1] was 8.71; in assay [2], 5.27; in assay [3] it was 5.89. The Ratio Ki in assay [4] was 1320; in the assay listed under Rattus norvegicus it was 658. On Mu-type opioid receptor [5], this compound showed a negative-log IC50 (pIC50) of 7.95.
As for `N[C@@H](Cc1ccc(O)cc1)C(=O)N[C@@H]1CCCCNC(=O)CNC(=O)[C@H](Cc2ccc(O)cc2)NC(=O)[C@H](Cc2ccccc2)NC1=O`, the pKi at Mu-type opioid receptor [1] was 9.00; in assay [2] it was 5.35; in assay [3] it was 7.41. The Ratio Ki was determined as 4520 in assay [4] and 39 in the assay listed under Rattus norvegicus. The compound further had a pIC50 against Mu-type opioid receptor [5] of 8.64. Also, the Ratio EC50 at Mu-type opioid receptor [6] worked out at 3.
On to `N[C@@H](Cc1ccc(O)cc1)C(=O)N[C@@H]1CCCCNC(=O)CNC(=O)[C@H](Cc2ccc(O)cc2)NC(=O)[C@H](Cc2ccc(O)cc2)NC1=O`, for which the values for the pKi (on Mu-type opioid receptor [1]; in assay [2]; in assay [3]) were 6.94, less than 5.00 and 6.77, respectively. For the same compound, the Ratio Ki was greater than 324 in assay [4] and 1.5 in the assay listed under Rattus norvegicus. Besides, the pIC50 on Mu-type opioid receptor [5] was 7.15.
Regarding `NC(=O)NCCC[C@@H]1NC(=O)[C@H](NC(=O)[C@@H](N)Cc2ccc(O)cc2)CCCCNC(=O)CNC(=O)[C@H](Cc2ccc(O)cc2)NC1=O`, the pKi is 8.04 on Mu-type opioid receptor [1], 5.07 in assay [2] and 5.48 in assay [3]. Moreover, the Ratio Ki in assay [4] is 760; in the assay filed under Rattus norvegicus it was 367. On Mu-type opioid receptor [5], the pIC50 was 7.17.
Consider `N=C(N)NCCC[C@@H]1NC(=O)[C@H](NC(=O)[C@@H](N)Cc2ccc(O)cc2)CCCCNC(=O)CNC(=O)[C@H](Cc2ccc(O)cc2)NC1=O`, for which the pKi at Mu-type opioid receptor [1] is 7.76; in assay [2], 5.07; in assay [3], less than 5.00. Besides, the Ratio Ki was 406 in assay [4] and greater than 805 in the assay listed under Rattus norvegicus. Further, the pIC50 against Mu-type opioid receptor [5] is 6.88.
For the compound `N[C@@H](Cc1ccc(O)cc1)C(=O)N[C@@H]1CCCCNC(=O)CNC(=O)[C@H](Cc2ccc(O)cc2)NC(=O)[C@H](Cc2ccncc2)NC1=O`, the pKi at Mu-type opioid receptor [1] was 8.04; in assay [2], less than 5.00; in assay [3], 5.64. In addition, the Ratio Ki in assay [4] is 1100; in the assay listed under Rattus norvegicus, 247. At Mu-type opioid receptor [5], this compound had a pIC50 of 7.49.
